Source: ChEMBL document CHEMBL1156877, “Discovery of 6-benzyloxyquinolines as c-Met selective kinase inhibitors” (Bioorg Med Chem Lett, 2010)

How the values were obtained:
[1] = biological target: Protein-tyrosine kinase 6 (Homo sapiens, UniProt Q13882); assay: Inhibition of recombinant BRK by TR-FRET assay
Outline: (§1)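 Recombinant tyrosine kinase incubated with test compound and substrate peptide/ATP for 90 min at 30 °C; enzyme amount, ATP level, substrate and cation vary by kinase. Reaction stopped, then TR-FRET reagent with europium-labelled anti-phospho-substrate antibody added for 5 min at room temperature; substrate phosphorylation read as time-resolved fluorescence.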

MDA-MB-231 = assay: Cytotoxicity against human MDA-MB-231 cells after 96 hrs by WST8 assay; details: MDA-MB-231, 96 h
[2] = biological target: T1, Tyrosine-protein kinase receptor UFO (Homo sapiens, UniProt P30530); assay: Inhibition of recombinant AXL by TR-FRET assay; outline: as §1
T1 sequence (P30530 whole entry): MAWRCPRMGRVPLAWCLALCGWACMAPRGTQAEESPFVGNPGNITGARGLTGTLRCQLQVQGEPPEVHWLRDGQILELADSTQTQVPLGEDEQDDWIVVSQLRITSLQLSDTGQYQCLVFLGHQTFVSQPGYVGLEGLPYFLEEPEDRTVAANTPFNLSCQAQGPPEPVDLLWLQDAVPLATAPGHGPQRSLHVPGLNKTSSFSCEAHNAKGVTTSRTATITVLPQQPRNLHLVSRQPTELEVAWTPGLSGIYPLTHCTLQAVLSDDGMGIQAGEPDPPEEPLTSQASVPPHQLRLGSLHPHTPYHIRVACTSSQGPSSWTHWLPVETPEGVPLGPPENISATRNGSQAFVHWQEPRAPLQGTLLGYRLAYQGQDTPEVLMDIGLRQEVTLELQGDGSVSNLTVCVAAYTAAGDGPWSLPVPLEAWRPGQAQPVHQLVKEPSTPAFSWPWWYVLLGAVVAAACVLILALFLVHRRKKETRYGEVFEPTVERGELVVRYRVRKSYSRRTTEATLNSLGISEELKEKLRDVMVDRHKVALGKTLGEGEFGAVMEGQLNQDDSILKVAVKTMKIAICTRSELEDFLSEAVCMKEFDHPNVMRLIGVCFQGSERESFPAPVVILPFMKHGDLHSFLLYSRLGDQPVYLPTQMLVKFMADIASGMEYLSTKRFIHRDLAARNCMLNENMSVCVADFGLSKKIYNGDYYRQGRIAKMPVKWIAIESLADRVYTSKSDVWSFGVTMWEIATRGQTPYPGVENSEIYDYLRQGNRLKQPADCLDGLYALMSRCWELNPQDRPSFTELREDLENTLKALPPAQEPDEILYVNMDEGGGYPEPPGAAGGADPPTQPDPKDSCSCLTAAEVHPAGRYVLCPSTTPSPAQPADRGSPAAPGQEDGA

COLO 205 = assay: Cytotoxicity against human COLO205 cells after 96 hrs by WST8 assay; details: COLO 205, 96 h
Insulin receptor = Insulin receptor (Homo sapiens, UniProt P06213); assay: Inhibition of recombinant InsR by TR-FRET assay
Sequence of Insulin receptor (P06213 28-758 limits assumed): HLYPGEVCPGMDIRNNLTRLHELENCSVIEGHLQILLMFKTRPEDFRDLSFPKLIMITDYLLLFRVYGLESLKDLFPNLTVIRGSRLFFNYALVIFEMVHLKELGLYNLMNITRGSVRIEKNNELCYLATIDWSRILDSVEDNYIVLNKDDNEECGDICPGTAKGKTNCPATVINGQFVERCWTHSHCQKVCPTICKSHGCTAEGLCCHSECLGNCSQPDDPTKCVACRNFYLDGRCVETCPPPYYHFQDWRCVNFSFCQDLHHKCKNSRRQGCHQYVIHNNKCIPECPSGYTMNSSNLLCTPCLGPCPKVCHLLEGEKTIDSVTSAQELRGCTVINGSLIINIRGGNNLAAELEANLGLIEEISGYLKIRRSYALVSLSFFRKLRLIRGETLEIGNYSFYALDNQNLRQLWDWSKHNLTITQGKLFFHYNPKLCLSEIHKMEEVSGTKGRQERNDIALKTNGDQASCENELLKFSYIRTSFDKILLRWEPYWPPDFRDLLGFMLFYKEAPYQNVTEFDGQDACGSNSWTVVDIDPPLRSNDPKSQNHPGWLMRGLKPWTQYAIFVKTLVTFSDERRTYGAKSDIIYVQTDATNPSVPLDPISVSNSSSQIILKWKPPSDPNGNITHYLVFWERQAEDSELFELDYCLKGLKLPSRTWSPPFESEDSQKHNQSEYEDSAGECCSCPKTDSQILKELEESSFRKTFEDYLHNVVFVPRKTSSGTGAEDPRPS
Sequence of Insulin receptor (P06213 763-1382 limits assumed): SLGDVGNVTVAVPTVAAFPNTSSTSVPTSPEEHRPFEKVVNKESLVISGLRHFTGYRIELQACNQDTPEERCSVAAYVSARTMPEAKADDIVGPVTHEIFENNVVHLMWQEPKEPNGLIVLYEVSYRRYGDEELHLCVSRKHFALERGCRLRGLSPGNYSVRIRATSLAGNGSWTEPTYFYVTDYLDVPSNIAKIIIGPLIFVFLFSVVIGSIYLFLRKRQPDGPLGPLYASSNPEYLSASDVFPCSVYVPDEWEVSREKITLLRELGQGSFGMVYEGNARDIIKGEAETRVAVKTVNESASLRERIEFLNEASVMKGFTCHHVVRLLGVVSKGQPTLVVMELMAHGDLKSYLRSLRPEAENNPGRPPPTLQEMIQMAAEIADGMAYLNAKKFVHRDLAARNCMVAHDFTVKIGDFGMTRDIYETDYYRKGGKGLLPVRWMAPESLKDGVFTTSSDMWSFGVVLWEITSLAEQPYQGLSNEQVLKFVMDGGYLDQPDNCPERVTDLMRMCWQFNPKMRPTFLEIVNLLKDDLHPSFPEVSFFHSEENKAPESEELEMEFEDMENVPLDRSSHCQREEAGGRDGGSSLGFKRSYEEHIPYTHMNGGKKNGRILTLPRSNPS

[3] = Inhibition of recombinant PKA by IMAP assay
Outline: (§2)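 Recombinant enzyme mixed with test compound and substrate peptide/ATP solution, incubated 90 min at 30 °C; enzyme quantity, ATP, substrate and cation set per kinase. IMAP reagent then added for 5 min at room temperature, and peptide phosphorylation quantified by fluorescence polarization.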

Aurora kinase A = biological target: T2, Aurora kinase A (Homo sapiens, UniProt O14965); assay: Inhibition of recombinant Aurora A by IMAP assay; outline: as §2
T2 sequence (O14965 whole entry): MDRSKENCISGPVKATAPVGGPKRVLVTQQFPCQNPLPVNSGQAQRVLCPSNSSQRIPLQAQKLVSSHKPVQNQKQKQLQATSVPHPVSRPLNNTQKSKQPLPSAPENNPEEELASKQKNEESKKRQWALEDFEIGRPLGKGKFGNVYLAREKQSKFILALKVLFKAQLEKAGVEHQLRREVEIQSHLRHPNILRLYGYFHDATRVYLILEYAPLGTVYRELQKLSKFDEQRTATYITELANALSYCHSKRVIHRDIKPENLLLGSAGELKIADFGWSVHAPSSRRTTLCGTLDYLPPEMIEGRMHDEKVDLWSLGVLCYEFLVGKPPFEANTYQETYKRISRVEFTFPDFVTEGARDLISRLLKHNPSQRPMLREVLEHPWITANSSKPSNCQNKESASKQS

[4] = biological target: Leukocyte tyrosine kinase receptor (Homo sapiens, UniProt P29376); assay: Inhibition of recombinant LTK by TR-FRET assay; outline: as §1
Sequence of Leukocyte tyrosine kinase receptor (P29376 whole entry): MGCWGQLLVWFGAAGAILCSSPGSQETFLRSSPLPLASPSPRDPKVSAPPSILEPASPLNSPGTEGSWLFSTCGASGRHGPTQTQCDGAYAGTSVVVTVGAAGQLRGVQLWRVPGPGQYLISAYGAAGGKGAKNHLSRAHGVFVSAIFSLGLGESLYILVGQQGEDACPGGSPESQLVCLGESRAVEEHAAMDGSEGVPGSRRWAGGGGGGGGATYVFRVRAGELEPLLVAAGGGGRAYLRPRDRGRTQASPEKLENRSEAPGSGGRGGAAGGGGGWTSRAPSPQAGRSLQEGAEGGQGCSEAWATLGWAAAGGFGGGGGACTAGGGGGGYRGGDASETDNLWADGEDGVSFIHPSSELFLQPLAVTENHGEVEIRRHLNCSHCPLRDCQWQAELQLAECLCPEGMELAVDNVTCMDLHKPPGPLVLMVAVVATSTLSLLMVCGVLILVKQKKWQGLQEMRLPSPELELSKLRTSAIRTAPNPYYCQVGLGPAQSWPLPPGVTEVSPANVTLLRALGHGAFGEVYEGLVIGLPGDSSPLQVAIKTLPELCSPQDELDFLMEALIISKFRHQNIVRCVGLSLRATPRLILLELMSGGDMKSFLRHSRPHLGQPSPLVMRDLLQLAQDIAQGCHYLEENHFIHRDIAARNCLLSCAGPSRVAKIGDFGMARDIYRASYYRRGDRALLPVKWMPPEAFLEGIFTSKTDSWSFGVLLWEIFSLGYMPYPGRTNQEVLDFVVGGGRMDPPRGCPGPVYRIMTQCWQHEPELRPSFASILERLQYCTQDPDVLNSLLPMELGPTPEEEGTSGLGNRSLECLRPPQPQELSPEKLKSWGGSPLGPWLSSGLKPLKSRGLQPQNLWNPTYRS

HUVEC [5] = assay: Inhibition of ECGS-induced proliferation of HUVEC after 96 hrs by WST8 assay; details: Homo sapiens
A549 = assay: Cytotoxicity against human A549 cells after 96 hrs by WST8 assay; details: A549, 96 h
NCI-N87 = assay: Cytotoxicity against human NCI-N87 cells after 96 hrs by WST8 assay; details: NCI-N87, 96 h
HUVEC [6] = assay: Inhibition of VEGF-induced proliferation of HUVEC after 96 hrs by WST8 assay; details: Homo sapiens
[7] = biological target: Protein kinase C beta type (Homo sapiens, UniProt P05771); assay: Inhibition of recombinant PKCbeta1 by IMAP assay; outline: as §2
Sequence of Protein kinase C beta type (P05771 whole entry): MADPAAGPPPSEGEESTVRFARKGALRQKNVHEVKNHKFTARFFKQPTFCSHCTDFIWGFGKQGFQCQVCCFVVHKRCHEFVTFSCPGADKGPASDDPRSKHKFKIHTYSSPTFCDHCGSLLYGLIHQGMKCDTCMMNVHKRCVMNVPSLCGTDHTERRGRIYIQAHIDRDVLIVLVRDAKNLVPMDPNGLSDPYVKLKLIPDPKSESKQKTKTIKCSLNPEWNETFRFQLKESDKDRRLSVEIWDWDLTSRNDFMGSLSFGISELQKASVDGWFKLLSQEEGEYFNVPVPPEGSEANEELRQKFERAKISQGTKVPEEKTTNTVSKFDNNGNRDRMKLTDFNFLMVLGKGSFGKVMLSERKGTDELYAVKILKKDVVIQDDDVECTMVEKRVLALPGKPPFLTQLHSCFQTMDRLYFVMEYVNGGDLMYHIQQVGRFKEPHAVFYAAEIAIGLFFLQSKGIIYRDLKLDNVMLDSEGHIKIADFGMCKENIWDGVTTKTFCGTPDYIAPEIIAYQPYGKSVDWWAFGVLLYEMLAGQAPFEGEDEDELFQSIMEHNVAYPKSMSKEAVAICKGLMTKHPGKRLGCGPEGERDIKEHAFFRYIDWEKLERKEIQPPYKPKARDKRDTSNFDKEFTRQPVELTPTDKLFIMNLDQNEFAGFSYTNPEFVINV

[8] = biological target: Fibroblast growth factor receptor 2 (Homo sapiens, UniProt P21802); assay: Inhibition of recombinant FGFR2 by TR-FRET assay; outline: as §1
Sequence of Fibroblast growth factor receptor 2 (P21802 whole entry): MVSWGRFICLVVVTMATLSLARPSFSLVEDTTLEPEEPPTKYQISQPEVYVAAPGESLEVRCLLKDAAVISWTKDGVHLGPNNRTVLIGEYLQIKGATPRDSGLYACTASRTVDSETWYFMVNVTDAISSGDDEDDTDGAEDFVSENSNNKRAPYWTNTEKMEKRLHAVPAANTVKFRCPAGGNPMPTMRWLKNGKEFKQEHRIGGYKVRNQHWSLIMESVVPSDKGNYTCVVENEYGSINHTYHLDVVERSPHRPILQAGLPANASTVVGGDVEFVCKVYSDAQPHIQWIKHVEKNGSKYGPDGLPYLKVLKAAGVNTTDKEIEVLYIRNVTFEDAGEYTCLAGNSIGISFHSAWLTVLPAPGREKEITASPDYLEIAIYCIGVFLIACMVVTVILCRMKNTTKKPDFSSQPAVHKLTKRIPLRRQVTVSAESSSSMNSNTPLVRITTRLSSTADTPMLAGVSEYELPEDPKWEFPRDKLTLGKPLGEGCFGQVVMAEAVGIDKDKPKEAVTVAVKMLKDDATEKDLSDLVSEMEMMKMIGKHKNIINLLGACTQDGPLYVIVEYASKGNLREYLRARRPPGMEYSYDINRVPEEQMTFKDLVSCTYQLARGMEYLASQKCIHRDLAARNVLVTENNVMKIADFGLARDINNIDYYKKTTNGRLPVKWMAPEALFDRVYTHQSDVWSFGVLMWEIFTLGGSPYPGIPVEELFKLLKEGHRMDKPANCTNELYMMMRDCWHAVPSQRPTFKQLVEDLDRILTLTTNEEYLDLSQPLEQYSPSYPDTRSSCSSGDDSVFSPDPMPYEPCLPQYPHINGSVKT

MKN-28 = assay: Cytotoxicity against human MKN28 cells after 96 hrs by WST8 assay; details: MKN-28, 96 h
T47D = assay: Cytotoxicity against human T47D cells after 96 hrs by WST8 assay
[9] = biological target: Tyrosine-protein kinase Fyn (Homo sapiens, UniProt P06241); assay: Inhibition of recombinant Fyn by TR-FRET assay; outline: as §1
Sequence of Tyrosine-protein kinase Fyn (P06241 whole entry): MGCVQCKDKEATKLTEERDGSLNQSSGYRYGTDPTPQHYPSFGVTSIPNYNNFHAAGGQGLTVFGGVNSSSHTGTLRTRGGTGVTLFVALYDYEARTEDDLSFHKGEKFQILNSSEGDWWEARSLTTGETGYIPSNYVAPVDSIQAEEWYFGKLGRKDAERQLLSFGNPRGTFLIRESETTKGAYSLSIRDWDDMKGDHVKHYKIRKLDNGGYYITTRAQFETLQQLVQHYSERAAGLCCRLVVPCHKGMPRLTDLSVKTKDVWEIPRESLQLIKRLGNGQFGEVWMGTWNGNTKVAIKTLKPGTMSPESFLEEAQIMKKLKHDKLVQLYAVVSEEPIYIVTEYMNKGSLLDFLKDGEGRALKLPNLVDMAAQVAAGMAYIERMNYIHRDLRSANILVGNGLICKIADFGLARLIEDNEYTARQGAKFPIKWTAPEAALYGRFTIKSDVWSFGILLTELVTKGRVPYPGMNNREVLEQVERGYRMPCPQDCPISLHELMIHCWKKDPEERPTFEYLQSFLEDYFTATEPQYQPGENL

[10] = biological target: Hepatocyte growth factor receptor (Homo sapiens, UniProt P08581); assay: Inhibition of recombinant c-Met by TR-FRET assay
[11] = biological target: Cyclin-dependent kinase 2 (Homo sapiens, UniProt P24941); assay: Inhibition of recombinant CDK2 by IMAP assay; outline: as §2
HUVEC [12] = assay: Inhibition of HGF-induced proliferation of HUVEC after 96 hrs by WST8 assay; details: Homo sapiens

Sequence of Protein-tyrosine kinase 6 (Q13882 whole entry): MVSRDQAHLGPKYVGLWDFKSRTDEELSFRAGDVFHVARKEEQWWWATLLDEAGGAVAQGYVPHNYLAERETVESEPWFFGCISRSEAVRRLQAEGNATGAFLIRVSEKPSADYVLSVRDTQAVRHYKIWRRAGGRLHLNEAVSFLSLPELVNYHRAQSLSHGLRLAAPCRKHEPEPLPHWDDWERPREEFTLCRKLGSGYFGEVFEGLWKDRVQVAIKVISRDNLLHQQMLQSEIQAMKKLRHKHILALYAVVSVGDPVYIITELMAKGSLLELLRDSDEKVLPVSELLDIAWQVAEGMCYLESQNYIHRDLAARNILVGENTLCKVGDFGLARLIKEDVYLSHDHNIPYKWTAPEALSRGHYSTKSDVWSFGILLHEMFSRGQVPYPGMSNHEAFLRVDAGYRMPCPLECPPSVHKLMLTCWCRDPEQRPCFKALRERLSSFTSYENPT

IC50 [1]: > 50 µM | IC50 [2]: 0.43 µM | IC50 (Insulin receptor): > 50 µM | IC50 [3]: > 50 µM | IC50 (Aurora kinase A): 22 µM | IC50 [4]: 10 µM | IC50 [7]: > 50 µM | IC50 [8]: 12 µM | IC50 [9]: 25 µM | IC50 [10]: 0.0093 µM | IC50 [11]: > 50 µM
SMILES: C[C@@H](Oc1ccc2ncc(C3CC3C(N)=O)cc2c1)c1c(Cl)ccc(F)c1Cl (stereo not given in full)
IC50 (MDA-MB-231): > 1 µM | IC50 (COLO 205): > 1 µM | IC50 (HUVEC [5]): 9.9 µM | IC50 (A549): > 1 µM | IC50 (NCI-N87): > 1 µM | IC50 (HUVEC [6]): 6.7 µM | IC50 (MKN-28): > 1 µM | IC50 (T47D): > 1 µM | IC50 (HUVEC [12]): 0.3 µM
